Measurements published in ChEMBL document CHEMBL1129936, “Water soluble furoxan derivatives as NO prodrugs” (J Med Chem, 1997).

Columns and labels:
[1] = Nitric oxide released from prodrug in the absence of cysteine
Outline: (§1)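 Compound at 10^-4 M final in pH 7.4 buffered water, no thiol, held at 37 °C for 1 h or 24 h. Nitrite was measured by Griess reagent: 10 min at room temperature, absorbance at 540 nm, sodium nitrite standards 10-80 nmol/mL. Reported as percent NO2- (mol/mol) ± SEM.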

Rattus norvegicus [2] = organism: Rattus norvegicus; test: Relaxation of endothelium […] strips of rat aorta precontracted with noradrenaline; type: functional
Outline: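 Rat aortic strips in Krebs solution at 37 °C, gassed 95% O2-5% CO2 (pH 7.4), equilibrated 1 h, then contracted with noradrenaline 1 µM (submaximal). Cumulative concentration-response curves for relaxation gave EC50.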

[3] = Nitric oxide released from prodrug in the presence of cysteine
Outline: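 Compound at 10^-4 M final was incubated 1 h at 37 °C, pH 7.4, with a 50-fold molar excess of cysteine (1:50). Nitrite was read by the Griess reaction at 540 nm after 10 min at room temperature against nitrite standards (10-80 nmol/mL). Given as percent NO2- (mol/mol) ± SEM.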

Rattus norvegicus [4] = organism: Rattus norvegicus; test: Relaxation of endothelium […] strips of rat aorta precontracted with noradrenaline in presence of 10 uM HbO2; type: functional
Outline: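 Rat aortic strips in Krebs at 37 °C (95% O2-5% CO2, pH 7.4), precontracted with 1 µM noradrenaline and exposed to oxyhemoglobin 10 µM for at least 10 min before the vasodilator was added. Oxyhemoglobin came from bovine hemoglobin reduced with excess sodium dithionite at 4 °C. Relaxation concentration-response curves gave EC50.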

[5] = Nitric oxide releasing capability in the absence of cysteine after 24 hr; outline: as §1

Compound	% NO2- [1] [M/M]	EC50 (Rattus norvegicus [2]; Rattus norvegicus, Aorta) [nM]	% NO2- [3] [M/M]	EC50 (Rattus norvegicus [4]; Rattus norvegicus, Aorta) [nM]	% NO2- [5] [M/M]	EC50 (Rattus norvegicus [2]) [nM]	EC50 (Rattus norvegicus [4]) [nM]
CN(C)CCOc1no[n+]([O-])c1S(=O)(=O)c1ccccc1	0	4.1	58.9	48	–	–	–
SODIUM NITROPRUSSIDE [listing 1 of 2 here]	1.5	–	58	–	–	–	–
NCCSc1c(-c2ccccc2)no[n+]1[O-]	4.5	3480	37.9	15000	56	–	–
CN(C)CCCOc1no[n+]([O-])c1S(=O)(=O)c1ccccc1	0	30	20.2	130	–	–	–
CN(C)CCS(=O)(=O)c1c(-c2ccccc2)no[n+]1[O-]	0	82.6	36.3	1010	33	–	–
CN(C)CCOc1c(-c2ccccc2)no[n+]1[O-]	6.3	1230	62.9	2220	97	–	–
NCCSc1no[n+]([O-])c1-c1ccccc1	0	15200	2.8	78000	–	–	–
NCCOc1no[n+]([O-])c1S(=O)(=O)c1ccccc1	0	13	19.7	46	–	–	–
CN(C)CCSc1no[n+]([O-])c1-c1ccccc1	0	48100	2.9	124000	–	–	–
SODIUM NITROPRUSSIDE [listing 2 of 2 here]	–	–	–	–	–	21.5	48.1
CN(C)CCOc1no[n+]([O-])c1-c1ccccc1	0	7350	3.9	68000	–	–	–
CN(C)CCCOc1c(-c2ccccc2)no[n+]1[O-]	0	1030	91.1	3630	–	–	–
CN(C)CCSc1c(S(=O)(=O)c2ccccc2)no[n+]1[O-]	95.3	55.7	58.5	330	100	–	–
CN(C)CCSc1no[n+]([O-])c1S(=O)(=O)c1ccccc1	0	52	27.9	350	–	–	–
CN(C)CCS(=O)(=O)c1no[n+]([O-])c1-c1ccccc1	0	101	8.8	430	–	–	–
O=[N+]([O-])OCC(CO[N+](=O)[O-])O[N+](=O)[O-] [NITROGLYCERIN]	0	22.4	45	–	–	–	–
CN(C)CCSc1c(-c2ccccc2)no[n+]1[O-]	0	1550	35	11500	–	–	–
CN(C)CCCOc1no[n+]([O-])c1-c1ccccc1	0	14300	3.9	124000	–	–	–
